Assay results from ChEMBL document CHEMBL1811824, “Synthesis and evaluation of mansonone F derivatives as topoisomerase inhibitors” (Eur J Med Chem, 2011).
Calls of active or inactive are those of the source. The calls are words filed in the database; no cut-off is given here.

What was measured:
[1] = Antitumor against human CNE2 cells assessed as cell survival after 48 hrs by MTT assay; format: functional, cell-based; conditions: CNE-2, 48 h
In short: (§1)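 1 × 10^4 cells per well plated and left overnight, then exposed to compound at 0–100 μM for 48 h. Per well, 20 μl of 5 mg/ml MTT added, then incubated 4 h at 37 °C. Untransformed MTT removed, formazan dissolved in DMSO, absorbance read at 570 nm, and IC50 derived. Modified Mosmann method.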

[2] = Antitumor against human GLC82 cells assessed as cell survival after 48 hrs by MTT assay; format: functional, cell-based; conditions: GLC82, 48 h; in short: as §1
[3] = target: T1, DNA topoisomerase 1 (Homo sapiens) (UniProt P11387); assay: Inhibition of human topoisomerase 1-mediated relaxation of supercoiled pBR322 DNA at 250 uM after 30 mins by agarose gel electrophoresis
T1 sequence (whole entry): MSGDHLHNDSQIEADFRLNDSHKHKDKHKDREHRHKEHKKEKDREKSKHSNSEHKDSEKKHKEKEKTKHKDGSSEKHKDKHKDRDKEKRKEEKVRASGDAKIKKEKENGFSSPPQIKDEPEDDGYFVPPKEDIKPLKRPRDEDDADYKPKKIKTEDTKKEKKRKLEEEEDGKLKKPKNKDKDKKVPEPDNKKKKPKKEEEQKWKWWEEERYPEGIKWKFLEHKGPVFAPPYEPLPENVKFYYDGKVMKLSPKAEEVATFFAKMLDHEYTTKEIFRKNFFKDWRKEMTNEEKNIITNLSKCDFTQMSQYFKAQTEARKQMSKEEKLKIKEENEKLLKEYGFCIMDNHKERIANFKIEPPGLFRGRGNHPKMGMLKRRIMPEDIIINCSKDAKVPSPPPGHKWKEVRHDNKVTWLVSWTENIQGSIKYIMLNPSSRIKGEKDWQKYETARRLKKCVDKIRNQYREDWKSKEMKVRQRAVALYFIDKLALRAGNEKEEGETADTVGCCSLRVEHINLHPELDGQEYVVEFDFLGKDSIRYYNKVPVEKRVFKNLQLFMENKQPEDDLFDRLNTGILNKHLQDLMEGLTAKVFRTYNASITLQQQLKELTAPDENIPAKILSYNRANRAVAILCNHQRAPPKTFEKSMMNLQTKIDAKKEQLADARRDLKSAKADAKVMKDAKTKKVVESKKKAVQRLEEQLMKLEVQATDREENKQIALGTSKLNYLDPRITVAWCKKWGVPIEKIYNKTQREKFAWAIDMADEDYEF

[4] = target: T2, DNA topoisomerase 2-alpha (Homo sapiens, UniProt P11388); assay: Inhibition of human topoisomerase 2 alpha-mediated relaxation of supercoiled pBR322 DNA after 30 mins by agarose gel electrophoresis
T2 sequence (P11388 whole entry): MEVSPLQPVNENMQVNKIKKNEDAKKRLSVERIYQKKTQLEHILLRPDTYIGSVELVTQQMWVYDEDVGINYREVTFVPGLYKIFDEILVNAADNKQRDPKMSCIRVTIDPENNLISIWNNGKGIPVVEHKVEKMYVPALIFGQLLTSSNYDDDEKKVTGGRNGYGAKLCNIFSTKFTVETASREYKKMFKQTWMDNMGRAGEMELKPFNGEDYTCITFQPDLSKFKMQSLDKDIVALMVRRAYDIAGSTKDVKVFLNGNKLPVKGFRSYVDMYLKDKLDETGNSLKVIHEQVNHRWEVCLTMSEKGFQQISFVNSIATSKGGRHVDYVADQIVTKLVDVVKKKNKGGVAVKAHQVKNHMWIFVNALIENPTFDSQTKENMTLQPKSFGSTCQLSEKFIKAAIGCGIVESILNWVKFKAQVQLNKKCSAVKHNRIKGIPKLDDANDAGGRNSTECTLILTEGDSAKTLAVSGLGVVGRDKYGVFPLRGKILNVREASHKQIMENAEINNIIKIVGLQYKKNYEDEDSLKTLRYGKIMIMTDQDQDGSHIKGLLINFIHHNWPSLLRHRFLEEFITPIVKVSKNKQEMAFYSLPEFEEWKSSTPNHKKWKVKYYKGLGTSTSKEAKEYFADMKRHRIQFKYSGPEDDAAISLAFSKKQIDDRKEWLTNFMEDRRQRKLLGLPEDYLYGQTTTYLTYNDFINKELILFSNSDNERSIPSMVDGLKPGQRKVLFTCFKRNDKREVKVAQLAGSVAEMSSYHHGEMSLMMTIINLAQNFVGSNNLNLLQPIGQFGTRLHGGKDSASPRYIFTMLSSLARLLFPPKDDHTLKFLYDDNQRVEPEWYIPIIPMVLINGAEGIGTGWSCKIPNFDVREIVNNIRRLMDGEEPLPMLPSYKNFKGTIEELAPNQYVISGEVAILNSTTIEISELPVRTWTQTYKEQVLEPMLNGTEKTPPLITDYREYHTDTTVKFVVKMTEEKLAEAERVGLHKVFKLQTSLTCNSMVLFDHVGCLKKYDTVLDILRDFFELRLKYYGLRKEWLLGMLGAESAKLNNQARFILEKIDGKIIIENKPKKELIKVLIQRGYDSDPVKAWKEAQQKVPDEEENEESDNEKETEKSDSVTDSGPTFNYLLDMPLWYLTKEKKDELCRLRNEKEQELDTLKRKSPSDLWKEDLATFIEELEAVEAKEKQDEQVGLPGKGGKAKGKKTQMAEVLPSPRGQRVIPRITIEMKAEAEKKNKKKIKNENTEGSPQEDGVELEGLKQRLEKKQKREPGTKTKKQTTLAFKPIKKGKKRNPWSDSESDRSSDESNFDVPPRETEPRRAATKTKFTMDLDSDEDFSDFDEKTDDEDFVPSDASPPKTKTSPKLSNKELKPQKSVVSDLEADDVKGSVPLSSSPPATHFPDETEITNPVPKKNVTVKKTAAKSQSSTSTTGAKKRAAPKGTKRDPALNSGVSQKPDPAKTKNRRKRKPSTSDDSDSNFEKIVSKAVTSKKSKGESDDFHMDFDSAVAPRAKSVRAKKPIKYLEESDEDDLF
In short: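 Compound added at constant solvent volume. Started with 1 U human topo IIα, 30 min at 37 °C. Stopped with sarkosyl/bromophenol blue/glycerol buffer. Read on 1% agarose TAE gel, ethidium-stained, imaged under UV.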

[5] = target: T2, DNA topoisomerase 2-alpha; assay: Ratio IC50 of etoposide to IC50 of compound for human topoisomerase 2 alpha
In short: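 Human topo IIα relaxation of 0.2 μg pBR322 in Tris pH 8.0 buffer with 5 mM ATP, using 1 U enzyme for 30 min at 37 °C, read on agarose gel.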

[6] = tested on: Ehrlich; assay: Inhibition of DNA primase in mouse EAC cells assessed as incorporation of [3H]dATP to […] template at 100 uM after 1 hr by scintillation counting; format: cell-based
In short: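 DNA primase isolated from Ehrlich ascites carcinoma cells grown in culture.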

[7] = target: Telomerase reverse transcriptase (Homo sapiens) (UniProt O14746); assay: Inhibition of telomerase in human K562 cells at 20 uM using telo TAGGG telomerase PCR ELISA; format: cell-based
Telomerase reverse transcriptase (Homo sapiens), sequence (O14746 whole entry): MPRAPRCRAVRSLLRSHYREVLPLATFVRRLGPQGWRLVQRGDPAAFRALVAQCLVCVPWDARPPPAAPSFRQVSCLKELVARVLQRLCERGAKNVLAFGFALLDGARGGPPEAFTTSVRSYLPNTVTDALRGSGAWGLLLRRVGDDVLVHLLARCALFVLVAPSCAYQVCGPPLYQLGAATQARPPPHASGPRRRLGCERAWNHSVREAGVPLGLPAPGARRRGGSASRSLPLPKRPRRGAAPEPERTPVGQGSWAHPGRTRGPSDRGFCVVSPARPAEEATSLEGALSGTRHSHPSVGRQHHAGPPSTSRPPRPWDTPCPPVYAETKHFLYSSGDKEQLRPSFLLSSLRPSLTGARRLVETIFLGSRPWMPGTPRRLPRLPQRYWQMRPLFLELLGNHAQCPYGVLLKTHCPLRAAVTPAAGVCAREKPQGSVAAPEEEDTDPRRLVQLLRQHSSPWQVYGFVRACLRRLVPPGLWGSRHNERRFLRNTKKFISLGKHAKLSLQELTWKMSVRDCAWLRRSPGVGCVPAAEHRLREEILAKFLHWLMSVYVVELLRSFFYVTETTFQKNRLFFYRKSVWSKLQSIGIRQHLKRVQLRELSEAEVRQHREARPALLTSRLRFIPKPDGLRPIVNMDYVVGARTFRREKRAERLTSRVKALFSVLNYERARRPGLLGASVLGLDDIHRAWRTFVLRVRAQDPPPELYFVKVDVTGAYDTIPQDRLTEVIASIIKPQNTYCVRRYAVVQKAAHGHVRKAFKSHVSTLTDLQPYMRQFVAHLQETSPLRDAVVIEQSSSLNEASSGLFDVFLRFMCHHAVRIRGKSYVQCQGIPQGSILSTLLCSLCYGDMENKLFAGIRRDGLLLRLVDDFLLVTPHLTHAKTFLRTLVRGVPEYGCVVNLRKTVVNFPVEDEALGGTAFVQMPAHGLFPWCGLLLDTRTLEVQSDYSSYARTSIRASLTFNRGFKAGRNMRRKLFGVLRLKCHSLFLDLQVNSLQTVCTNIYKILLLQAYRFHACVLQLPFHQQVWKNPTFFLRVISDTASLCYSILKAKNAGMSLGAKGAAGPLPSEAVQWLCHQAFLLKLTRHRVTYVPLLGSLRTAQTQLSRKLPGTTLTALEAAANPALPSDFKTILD
In short: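 TRAP-based kit with non-radioactive ELISA read-out, run on K562 human leukemia cells per the manufacturer's instructions.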

| SMILES | IC50 [1] | IC50 [2] | inhibition [3] | IC50 [4] | Ratio IC50 [5] | inhibition [6] | inhibition [7] |
| --- | --- | --- | --- | --- | --- | --- | --- |
| C=CCC1=COC2=C(Cl)C(=O)C(=O)c3cccc1c32 | 5.2 µM | 3.77 µM | Active | 1.54 µM | 39 | – | – |
| O=C1/C(=N\O)C=C2OCCc3cccc1c32 | > 50 µM | > 50 µM | – | – | – | – | – |
| O=C1C(=O)c2cccc3c2C(=C1Cl)OC=C3c1ccc(F)cc1 | 27.5 µM | 31.3 µM | Active | – | – | – | – |
| CC1=C(OCC#N)c2ccccc2C(=O)C1=O | 39.5 µM | 39.2 µM | – | – | – | – | – |
| O=C1C=C2OC=C(c3ccc(F)cc3)c3cccc(c32)C1=O | 16 µM | 3.21 µM | Active | – | – | – | – |
| O=C1C=C2OCCc3cccc(c32)C1=O | 4.83 µM | 5.32 µM | – | – | – | – | – |
| CC[C@@]1(O)C(=O)OCc2c1cc1n(c2=O)Cc2cc3cc(O)ccc3nc2-1 [HYDROXYCAMPTOTHECIN] | 1.04 µM | 0.23 µM | – | – | – | – | – |
| CCCC1=COC2=C(Cl)C(=O)C(=O)c3cccc1c32 | 3.93 µM | 2.15 µM | Active | – | – | – | – |
| O=C1C=C2OCC(O)(c3ccc(F)cc3)c3cccc(c32)C1=O (stereo unspecified) | 9.76 µM | 6.63 µM | Active | – | – | – | – |
| CC(=O)COC1=C(C)C(=O)C(=O)c2ccccc21 | > 50 µM | > 50 µM | – | – | – | – | – |
| CC1(O)COC2=CC(=O)C(=O)c3cccc1c32 (stereo unspecified) | 17.3 µM | 19.2 µM | – | – | – | – | – |
| COc1ccc(C(=O)COC2=C(C)C(=O)C(=O)c3ccccc32)cc1 | 30.4 µM | 44.3 µM | – | – | – | – | – |
| CC1=C(OCC(=O)c2ccc(Cl)cc2)c2ccccc2C(=O)C1=O | 30.4 µM | > 50 µM | – | – | – | – | – |
| O=C1C=C2OC=C(c3ccccc3)c3cccc(c32)C1=O | 9.19 µM | 3.68 µM | Active | – | – | – | – |
| O=C1C(=O)c2cccc3c2C(=C1Cl)OCC3(O)c1ccc(F)cc1 (stereo unspecified) | 13.5 µM | 9.74 µM | Active | – | – | – | – |
| O=C1C=C2OCC(O)(c3ccccc3)c3cccc(c32)C1=O (stereo unspecified) | 3.18 µM | 5.33 µM | Active | – | – | – | – |
| O=C1C=C2OCC(O)(Cc3ccccc3)c3cccc(c32)C1=O (stereo unspecified) | 4.47 µM | 3.82 µM | Active | 4.88 µM | 12 | – | – |

| SMILES | IC50 [1] | IC50 [2] | inhibition [3] | IC50 [4] | Ratio IC50 [5] | inhibition [6] | inhibition [7] |
| --- | --- | --- | --- | --- | --- | --- | --- |
| O=C1C(=O)c2cccc3c2C(=C1Cl)OC=C3c1ccccc1 | 33.3 µM | 40.2 µM | Active | – | – | – | – |
| O=C1C(=O)c2cccc3c2C(=C1Cl)OCC3(O)c1ccccc1 (stereo unspecified) | 2.87 µM | 5.63 µM | Active | – | – | – | – |
| C=CCC1(O)COC2=C(Cl)C(=O)C(=O)c3cccc1c32 (stereo unspecified) | 3.54 µM | 5.33 µM | Active | – | – | – | – |
| O=C1C=C2OCCc3cccc(c32)/C1=N/O | 5.7 µM | 42.8 µM | – | – | – | – | – |
| C=CCOC1=C(C)C(=O)C(=O)c2ccccc21 | > 50 µM | > 50 µM | – | – | – | – | – |
| O=C1C=C2OC=C(Cc3ccccc3)c3cccc(c32)C1=O | 6.52 µM | 2.88 µM | Active | – | – | – | – |
| CC1(O)COC2=C(Cl)C(=O)C(=O)c3cccc1c32 (stereo unspecified) | 8.12 µM | 11.3 µM | Active | – | – | – | – |
| CC1COC2=CC(=O)C(=O)c3cccc1c32 (stereo unspecified) | 2.05 µM | 1.77 µM | inactive | 1.88 µM | 32 | 29% | 22% |
| O=C1C(=O)c2cccc3c2C(=C1Cl)OCC3(O)Cc1ccccc1 (stereo unspecified) | 6.34 µM | 2.75 µM | Active | – | – | – | – |
| c1ccc(-c2nc3cc4c5c(cccc5c3o2)CCO4)cc1 | > 50 µM | > 50 µM | – | – | – | – | – |
| CC1(OC(=O)c2ccccc2)COC2=C(Cl)C(=O)C(=O)c3cccc1c32 (stereo unspecified) | 8.05 µM | 10.8 µM | Active | – | – | – | – |
| CC1=C(OCC(=O)c2ccc(C)c(C)c2)c2ccccc2C(=O)C1=O | > 50 µM | > 50 µM | – | – | – | – | – |
| CCCC1(O)COC2=C(Cl)C(=O)C(=O)c3cccc1c32 (stereo unspecified) | 3.59 µM | 7.93 µM | Active | – | – | – | – |
| c1cc2c3c(cc4nccnc4c3c1)OCC2 | > 50 µM | > 50 µM | – | – | – | – | – |
| O=C1C(=O)c2cccc3c2C(=C1Cl)OC=C3Cc1ccccc1 | 21.5 µM | 21.6 µM | Active | – | – | – | – |
| c1ccc2nc3c(cc4c5c(cccc53)CCO4)nc2c1 | > 50 µM | > 50 µM | – | – | – | – | – |
| CC1=COC2=C(C)C(=O)C(=O)c3c(C)ccc1c32 [MANSONONE F] | 27.3 µM | 15.5 µM | Active | – | – | – | – |
